Calls of active or inactive are those of the source. The calls are words filed in the database; no cut-off is given here.
Columns and labels:
[1] = Inhibition of tubulin assembly after 20 mins by turbidimetric assay
Procedure, shortened: (§1)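 Turbidimetry at 350 nm. 10 μM (1.0 mg/mL) tubulin preincubated with compound for 15 min at 30 °C without GTP, then chilled, and 0.4 mM GTP added. Turbidity followed for 20 min at 30 °C after a temperature jump from 0 °C. IC50 is the concentration halving the turbidity increase relative to control.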

HepG2 [2] = assay: Antiproliferative activity against human HepG2 cells at 20 ug/ml after 3 days by sulforhodamine B assay; format: functional, cell-based
A549 [3] = assay: Antiproliferative activity against human A549 cells at 20 ug/ml after 3 days by sulforhodamine B assay; format: functional, cell-based
MCF7 [4] = assay: Antiproliferative activity against human MCF7 cells at 20 ug/ml after 3 days by sulforhodamine B assay; format: functional, cell-based
KB [5] = assay: Antiproliferative activity against human KB cells at 20 ug/ml after 3 days by sulforhodamine B assay; format: functional, cell-based
HCT-8 [6] = assay: Antiproliferative activity against human HCT8 cells at 20 ug/ml after 3 days by sulforhodamine B assay; format: functional, cell-based
[7] = Antiproliferative activity against human KBVIN cells after 3 days by sulforhodamine B assay; format: functional; conditions: 72 h
Procedure, shortened: (§2)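 Cells grown in RPMI-1640 with 25 mM HEPES, 0.25% sodium bicarbonate, 10% FBS and 100 μg/mL kanamycin. Exposed to compound for 3 days, with at most 0.5% v/v DMSO. Attached cells fixed in cold 50% TCA, stained with 0.4% sulforhodamine B, and the bound dye solubilized. A562 read. GI50 is the concentration giving a 50% absorbance drop versus untreated cells.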

PC-3 [8] = assay: Antiproliferative activity against human PC3 cells at 20 ug/ml after 3 days by sulforhodamine B assay; format: functional, cell-based
[9] = Binding affinity to tubulin at 40 uM
HCT-8 [10] = assay: Antiproliferative activity against human HCT8 cells after 3 days by sulforhodamine B assay; format: functional; conditions: HCT-8, 72 h; procedure, shortened: as §2
MCF7 [11] = assay: Antiproliferative activity against human MCF7 cells after 3 days by sulforhodamine B assay; format: functional; conditions: MCF7, 72 h
A549 [12] = assay: Inhibition of spindle formation in human A549 cells after 24 hs by DAPI staining; format: functional, cell-based
Procedure, shortened: (§3)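 A549 cells held in chamber slides 12 h, then exposed to compound (0.1 nM) or DMSO for 24 h at 37 °C; fixed in 4% paraformaldehyde/PBS, permeabilized with 0.5% Triton X-100, stained with anti-α-tubulin monoclonal plus FITC secondary and DAPI for nuclei; microtubules and mitotic spindles scored by fluorescence microscopy. Comparators: colchicine 100 nM, paclitaxel 1.5 nM, doxorubicin 500 nM.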

PC-3 [13] = assay: Antiproliferative activity against human PC3 cells after 3 days by sulforhodamine B assay; format: functional; conditions: PC-3, 72 h
A549 [14] = assay: Inhibition of microtubule polymerization in human A549 cells after 24 hs by immunofluorescence staining; format: cell-based; procedure, shortened: as §3
HepG2 [15] = assay: Antiproliferative activity against human HepG2 cells after 3 days by sulforhodamine B assay; format: functional; conditions: HepG2, 72 h
Procedure, shortened: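 Sulforhodamine B assay over 3 days in culture, with at most 0.5% v/v DMSO. Attached cells fixed in cold 50% TCA, stained with 0.4% SRB, and the dye solubilized. Absorbance read at 562 nm. GI50 is the concentration causing a 50% fall in absorbance relative to untreated cells.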

KB [16] = assay: Antiproliferative activity against human KB cells after 3 days by sulforhodamine B assay; format: functional; conditions: 72 h; procedure, shortened: as §2
A549 [17] = assay: Antiproliferative activity against human A549 cells after 3 days by sulforhodamine B assay; format: functional; conditions: A549, 72 h; procedure, shortened: as §2
[18] = Displacement of [3H]colchicine from tubulin at 5 uM for 10 mins
Procedure, shortened: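 1.0 μM tubulin incubated with 5.0 μM [3H]colchicine and 5.0 μM inhibitor for 10 min at 37 °C, when control samples reach about 40–60% of maximal colchicine binding. Result given as percent inhibition of colchicine binding.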

[19] = Partial inhibition of tubulin assembly after 20 mins at 4 uM by turbidimetric assay; procedure, shortened: as §1

Compound | IC50 [1] | Activity (HepG2 [2]) | Activity (A549 [3]) | Activity (MCF7 [4]) | Activity (KB [5]) | Activity (HCT-8 [6]) | GI50 [7] | Activity (PC-3 [8]) | Activity [9] | GI50 (HCT-8 [10]) | IC50 ([1]; read-out: IC50) | GI50 (MCF7 [11]) | inhibition (A549 [12]) | GI50 (PC-3 [13]) | inhibition (A549 [14]) | GI50 (HepG2 [15]) | GI50 (KB [16]) | GI50 (A549 [17]) | inhibition [18] | inhibition [19]
CCC1=C(O)c2c(oc(-c3ccccc3)cc2=O)C(CC)(CC)C1=O [6,8,8-TRIETHYL DESMOSDUMOTIN B] | Not Active | inactive | inactive | inactive | inactive | inactive | 1070 nM | inactive | inactive |  |  |  |  |  |  |  |  |  |  | 
CCC1=C(O)c2c(oc(-c3csc4ccccc34)cc2=O)C(CC)(CC)C1=O |  |  |  |  |  |  | 70 nM |  |  | 130 nM | 2000 nM | 110 nM | Active | 160 nM | Active | 130 nM | 80 nM | 60 nM | 78% | 
CCC1=C(O)c2c(oc(-c3ccc4ccccc4c3)cc2=O)C(CC)(CC)C1=O |  |  |  |  |  |  | 1160 nM |  |  | 1290 nM |  | 1420 nM |  | 2580 nM |  | 1550 nM | 1030 nM | 1160 nM | 29% | Active
COc1cc2c(c(OC)c1OC)-c1ccc(OC)c(=O)cc1[C@@H](NC(C)=O)CC2 |  |  |  |  |  |  |  |  |  |  |  |  | Active |  | Active |  |  |  |  | 
